Experimental data from ChEMBL document CHEMBL5532752, “Integrating a quinone substructure into histone deacetylase inhibitors to cope with Alzheimer's disease and cancer” (RSC Med Chem, 2024).

Key:
Type in all cases: functional
SH-SY5Y [1] = assay: Cytotoxicity against human SH-SY5Y cells assessed as reduction in cell viability incubated for 72 hrs by MUH reagent based spectrophotometric analysis
Summary of the method: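 SH-SY5Y in DMEM/10% FBS seeded 0.75 × 10⁴ cells/well, after 24 h treated with 0.1–100 μM for 24, 48 or 72 h. Washed, incubated with MUH 0.01 mg/mL in PBS 30 min at 37 °C in the dark; fluorescence ex 330/em 450 nm, normalized to untreated cells. IC50 by nonlinear regression, log(inhibitor) vs normalized response.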

SH-SY5Y [2] = assay: Cytotoxicity against human SH-SY5Y cells assessed as reduction in cell viability incubated for 24 hrs by MUH reagent based spectrophotometric analysis
SH-SY5Y [3] = assay: Cytotoxicity against human SH-SY5Y cells assessed as reduction in cell viability incubated for 48 hrs by MUH reagent based spectrophotometric analysis

Row | SMILES | IC50 (SH-SY5Y [1]) [µM] | IC50 (SH-SY5Y [2]) [µM] | IC50 (SH-SY5Y [3]) [µM]
1 | CC1=C(NCc2ccc(C(=O)NO)cc2)C(=O)c2ccccc2C1=O | 14 | 39 | 19.8
2 | CC1=C(NCCCCCC(=O)NO)C(=O)c2ccccc2C1=O | 53 | 178 | 84.4
3 | Nc1ccccc1NC(=O)c1ccc(CNC2=CC(=O)c3ccccc3C2=O)cc1 | 4.42 | 59.5 | 8.53
4 | O=C(CS)NCCCCNC1=CC(=O)c2ccccc2C1=O | > 100 | > 100 | > 100
5 | O=C(CCCCCNC1=CC(=O)c2ccccc2C1=O)NO | 22.5 | 80 | 26.9
6 | O=C(NO)c1ccc(CNC2=CC(=O)c3ccccc3C2=O)cc1 | 7.74 | 39 | 8.67
